Results of several laboratories.
Compare with care: the assays were run in different laboratories.
Target: Aurora kinase B (AURKB, Homo sapiens, UniProt Q96GD4)

CS(=O)(=O)Nc1cccc(-c2csc(NC(=O)CSc3nc4nccnc4c(=O)n3CCc3ccccc3)n2)c1  inhibition (enzyme activity; inhibitor; 10 µM): -11%
Cc1nn(CC(F)(F)F)cc1Nc1ncc(Br)c(NCCc2cnc[nH]2)n1  remaining activity (enzyme activity; inhibitor; radiometric; 1 µM): 22%
N#CCCc1ccc2c(c1)-c1[nH]c3ccc([N+](=O)[O-])cc3c1CC(=O)N2  remaining signal (cell-free assay; 0.5 µM): 80%
CC/C(=N\NC(=O)NCc1cccc(O)c1)c1ccc(O)c(C)c1O  inhibition (enzyme activity; inhibitor; 0.1 µM): 2.9%
CN(C)CC#Cc1ccc(OCCCc2sc(N3CCc4cccc(C(=O)Nc5nc6ccccc6s5)c4C3)nc2C(=O)O)c(F)c1  remaining binding (cell-free assay; competition with immobilised ligand; 1 µM): 79%
C=CC(=O)Nc1cc(Nc2nccc(Nc3cc(Cl)c(F)cc3C(C)(C)O)n2)c(OC)cc1N1CC[C@@H](N(C)C)C1  inhibition (enzyme activity; inhibitor; 1 µM): 10%
CN(C)S(=O)(=O)c1ccc2c(c1)/C(=C/c1cc3c([nH]1)CCCC3)C(=O)N2  remaining signal (cell-free assay; 0.5 µM): 11%
CCc1ccccc1C(=O)Nc1n[nH]c2c(C)c(F)c(C3C(C#N)=C(C)N(C)C(C)=C3C#N)cc12  remaining binding (cell-free assay; competition with immobilised ligand; 1 µM): 88%
CNc1cccc2cc(C(=O)Nc3ccc(C(=O)O)cc3)c(=O)[nH]c12  inhibition (enzyme activity; inhibitor; 10 µM): -8.1%
Brc1cnc(Nc2cccc(CN3CCOCC3)c2)nc1NCCc1c[nH]cn1  remaining activity (enzyme activity; inhibitor; radiometric; 1 µM): 1%
CN(C)C1CCN(CC#Cc2nn(C3CCCC3)c3nc(NCc4ccccc4)ncc23)C1 (stereo not shown)  inhibition (enzyme activity; inhibitor; FRET; 1 µM): 21%
CCC(=O)N[C@@H]1CC[C@H](C(=O)N(C)c2ccc(-c3nc4ccccc4o3)cc2)C1  remaining binding (cell-free assay; competition with immobilised ligand; 1 µM): 96%
O=C(Nc1cccc(Nc2ncc(Br)c(NCCc3cnc[nH]3)n2)c1)N1CCCC1  remaining activity (enzyme activity; inhibitor; radiometric; 1 µM): 2%
CC(=O)C1=C(C)N(c2cccc(C(F)(F)F)c2)C(=O)N[C@@H]1c1ccc(C#N)nc1  remaining binding (cell-free assay; competition with immobilised ligand; 1 µM): 100%
c1cc(CN2CCOCC2)cc(Nc2ncc(C3CC3)c(NCCc3c[nH]cn3)n2)c1  remaining activity (enzyme activity; inhibitor; radiometric; 1 µM): 2%
C[C@H](c1cccc(C#N)c1)n1cc(Cl)cc(C(N)=O)c1=N  remaining binding (cell-free assay; competition with immobilised ligand; 1 µM): 100%
O=C1c2ccccc2-c2n[nH]c3cccc1c23  activity vs control (enzyme activity; inhibitor; 0.5 µM): 14.9%
Cc1c[nH]c2nccc(Oc3c(F)cc(Nc4cc(Cl)nc(N)n4)cc3F)c12  remaining binding (cell-free assay; competition with immobilised ligand; 0.1 µM): 82%
COc1cc(/C=C/C(=O)CC(=O)/C=C/c2ccc(O)c(OC)c2)ccc1O  activity vs control (enzyme activity; inhibitor; 1 µM): 79%
